Reference: ChEMBL document CHEMBL5303300, “EUbOPEN Chemogenomics Library - Multiplex” (2023)
Values joined by “and” are separate entries in the source; they are usually repeats but may differ in a detail not shown here. Equal entries are not always repeated.

Test system: HEK-293T
Assay: Multiplex assay against HEK293T
Type: toxicity, cell-based
Settings: human, number of replicates 2
Procedure, shortened: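 At seeding, live cells were stained with Hoechst33342, BioTracker Green Microtubule Cytoskeleton Dye, MitoTracker Red and Annexin V Alexa Fluor 680. After compound addition they were imaged on a CQ1 microscope at 37°C and 5% CO2, and CellPathfinder machine-learning gating sorted them into Hoechst high-intensity objects or normal cells, with normal cells further split into healthy, pyknosed or fragmented nuclei and pyknosed cells into mitotic or apoptotic. Tubulin, mitochondrial-mass and membrane-permeability phenotypes are given as per cents of cells with healthy nuclei.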

[1] = 12 h, 1 µM, compound concentration 1 uM
[2] = 12 h, 10 µM, compound concentration 10 uM
[3] = 24 h, 1 µM, compound concentration 1 uM
[4] = 24 h, 10 µM, compound concentration 10 uM
[5] = 48 h, 1 µM, compound concentration 1 uM
[6] = 48 h, 10 µM, compound concentration 10 uM

For `Cn1cc(-n2cnc3c(NCc4nc5cc(Cl)c(Cl)cc5[nH]4)nc(N4CCOCC4)nc32)cn1`, the “Population Apoptotic (%)” value [1] was 69% and 59%, the “Population Fragmented Nuclei (%)” value [1] was 3% and 5% and the “Population Healthy Nuclei (%)” value [1] was 76% and 75%. For the same compound, the “Population Hoechst High Intensity Objects (%)” value [1] was 16% and 17%, the “Population Membrane Permeable-Phenotype (%)” value [1] was 3% and 1% and the “Population Mitochondria Different-Phenotype (%)” value [1] was 65% and 66%. For the same compound, the “Population Mitotic Cells (%)” value [1] was 30% and 40%, the “Population Normal (%)” value [1] was 83% and 82% and the “Population Pyknosed Nuclei (%)” value [1] was 20% and 19%. For the same compound, the “Population Tubulin-Different-Phenotype (%)” value [1] was 83% and 84%, the “Total Cell Count” value [1] was 293 and 335 and the “Population Apoptotic (%)” value [2] was 71% and 65%. The “Population Fragmented Nuclei (%)” value [2] was 4% and 2%, the “Population Healthy Nuclei (%)” value [2] was 78% and 76% and the “Population Hoechst High Intensity Objects (%)” value [2] was 18% and 12%. For the same compound, the “Population Membrane Permeable-Phenotype (%)” value [2] was 1% and 2%, the “Population Mitochondria Different-Phenotype (%)” value [2] was 77% and 73% and the “Population Mitotic Cells (%)” value [2] was 28% and 34%. The “Population Normal (%)” value [2] was 81% and 87%, the “Population Pyknosed Nuclei (%)” value [2] was 16% and 20% and the “Population Tubulin-Different-Phenotype (%)” value [2] was 95% and 96%. The “Total Cell Count” value [2] was 262 and 266, the “Population Apoptotic (%)” value [3] was 72% and 66% and the “Population Fragmented Nuclei (%)” value [3] was 2% and 4%. The “Population Healthy Nuclei (%)” value [3] was 72% and 74%, the “Population Hoechst High Intensity Objects (%)” value [3] was 25% and 27% and the “Population Membrane Permeable-Phenotype (%)” value [3] was 3% and 0%. The “Population Mitochondria Different-Phenotype (%)” value [3] was 75% and 82%, the “Population Mitotic Cells (%)” value [3] was 27% and 33% and the “Population Normal (%)” value [3] was 74% and 72%. The “Population Pyknosed Nuclei (%)” value [3] was 25% and 20%, the “Population Tubulin-Different-Phenotype (%)” value [3] was 78% and 89% and the “Total Cell Count” value [3] was 256 and 257. For the same compound, the “Population Apoptotic (%)” value [4] was 69% and 85%, the “Population Fragmented Nuclei (%)” value [4] was 2% and 5% and the “Population Healthy Nuclei (%)” value [4] was 81% and 80%. For the same compound, the “Population Hoechst High Intensity Objects (%)” value [4] was 21% and 11%, the “Population Membrane Permeable-Phenotype (%)” value [4] was 2% and 0% and the “Population Mitochondria Different-Phenotype (%)” value [4] was 87% and 88%. For the same compound, the “Population Mitotic Cells (%)” value [4] was 30% and 14%, the “Population Normal (%)” value [4] was 78% and 88% and the “Population Pyknosed Nuclei (%)” value [4] was 15% and 13%. For the same compound, the “Population Tubulin-Different-Phenotype (%)” value [4] was 92% and 95%, the “Total Cell Count” value [4] was 217 and the “Population Apoptotic (%)” value [5] was 69% and 62%. The “Population Fragmented Nuclei (%)” value [5] was 7% and 6%, the “Population Healthy Nuclei (%)” value [5] was 69% and 74% and the “Population Hoechst High Intensity Objects (%)” value [5] was 20% and 29%. For the same compound, the “Population Membrane Permeable-Phenotype (%)” value [5] was 5% and 1%, the “Population Mitochondria Different-Phenotype (%)” value [5] was 66% and 78% and the “Population Mitotic Cells (%)” value [5] was 30% and 37%. The “Population Normal (%)” value [5] was 79% and 70%, the “Population Pyknosed Nuclei (%)” value [5] was 22% and 19% and the “Population Tubulin-Different-Phenotype (%)” value [5] was 75% and 87%. The “Total Cell Count” value [5] was 308 and 317, the “Population Apoptotic (%)” value [6] was 70% and 84% and the “Population Fragmented Nuclei (%)” value [6] was 5%. For the same compound, the “Population Healthy Nuclei (%)” value [6] was 78% and 70%, the “Population Hoechst High Intensity Objects (%)” value [6] was 17% and 11% and the “Population Membrane Permeable-Phenotype (%)” value [6] was 1% and 2%. The “Population Mitochondria Different-Phenotype (%)” value [6] was 89% and 87%, the “Population Mitotic Cells (%)” value [6] was 29% and 16% and the “Population Normal (%)” value [6] was 82% and 88%. For the same compound, the “Population Pyknosed Nuclei (%)” value [6] was 16% and 23%, the “Population Tubulin-Different-Phenotype (%)” value [6] was 94% and 93% and the “Total Cell Count” value [6] was 275 and 237.

With `Cc1cc(NC(=O)c2cccc(NC(=O)/C=C/CN(C)C)c2)ccc1Nc1nccc(-c2cccnc2)n1` the “Population Apoptotic (%)” value [1] was 41% and 60%, the “Population Fragmented Nuclei (%)” value [1] was 3% and the “Population Healthy Nuclei (%)” value [1] was 87%. The “Population Hoechst High Intensity Objects (%)” value [1] was 11% and 10%, the “Population Membrane Permeable-Phenotype (%)” value [1] was 4% and 2% and the “Population Mitochondria Different-Phenotype (%)” value [1] was 40% and 30%. For the same compound, the “Population Mitotic Cells (%)” value [1] was 58% and 40%, the “Population Normal (%)” value [1] was 88% and 89% and the “Population Pyknosed Nuclei (%)” value [1] was 9%. For the same compound, the “Population Tubulin-Different-Phenotype (%)” value [1] was 93% and 92%, the “Total Cell Count” value [1] was 450 and 477 and the “Population Apoptotic (%)” value [2] was 63% and 71%. The “Population Fragmented Nuclei (%)” value [2] was 1% and 3%, the “Population Healthy Nuclei (%)” value [2] was 85% and 87% and the “Population Hoechst High Intensity Objects (%)” value [2] was 8% and 11%. The “Population Membrane Permeable-Phenotype (%)” value [2] was 2% and 1%, the “Population Mitochondria Different-Phenotype (%)” value [2] was 35% and 50% and the “Population Mitotic Cells (%)” value [2] was 36% and 28%. The “Population Normal (%)” value [2] was 91% and 88%, the “Population Pyknosed Nuclei (%)” value [2] was 12% and 9% and the “Population Tubulin-Different-Phenotype (%)” value [2] was 95% and 97%. For the same compound, the “Total Cell Count” value [2] was 393 and 436, the “Population Apoptotic (%)” value [3] was 62% and 53% and the “Population Fragmented Nuclei (%)” value [3] was 5%. For the same compound, the “Population Healthy Nuclei (%)” value [3] was 82% and 81%, the “Population Hoechst High Intensity Objects (%)” value [3] was 11% and 10% and the “Population Membrane Permeable-Phenotype (%)” value [3] was 2%. For the same compound, the “Population Mitochondria Different-Phenotype (%)” value [3] was 36% and 28%, the “Population Mitotic Cells (%)” value [3] was 37% and 46% and the “Population Normal (%)” value [3] was 88% and 89%. The “Population Pyknosed Nuclei (%)” value [3] was 12%, the “Population Tubulin-Different-Phenotype (%)” value [3] was 92% and 90% and the “Total Cell Count” value [3] was 510 and 551. The “Population Apoptotic (%)” value [4] was 76% and 74%, the “Population Fragmented Nuclei (%)” value [4] was 2% and 5% and the “Population Healthy Nuclei (%)” value [4] was 87% and 77%. For the same compound, the “Population Hoechst High Intensity Objects (%)” value [4] was 19% and 14%, the “Population Membrane Permeable-Phenotype (%)” value [4] was 0% and 1% and the “Population Mitochondria Different-Phenotype (%)” value [4] was 79% and 60%. The “Population Mitotic Cells (%)” value [4] was 23% and 25%, the “Population Normal (%)” value [4] was 80% and 85% and the “Population Pyknosed Nuclei (%)” value [4] was 10% and 17%. The “Population Tubulin-Different-Phenotype (%)” value [4] was 99% and 96%, the “Total Cell Count” value [4] was 367 and 377 and the “Population Apoptotic (%)” value [5] was 66% and 70%. The “Population Fragmented Nuclei (%)” value [5] was 10% and 12%, the “Population Healthy Nuclei (%)” value [5] was 77% and 76% and the “Population Hoechst High Intensity Objects (%)” value [5] was 11% and 12%. For the same compound, the “Population Membrane Permeable-Phenotype (%)” value [5] was 5% and 7%, the “Population Mitochondria Different-Phenotype (%)” value [5] was 10% and 11% and the “Population Mitotic Cells (%)” value [5] was 33% and 29%. For the same compound, the “Population Normal (%)” value [5] was 88% and 87%, the “Population Pyknosed Nuclei (%)” value [5] was 11% and the “Population Tubulin-Different-Phenotype (%)” value [5] was 83% and 80%. For the same compound, the “Total Cell Count” value [5] was 671 and 800, the “Population Apoptotic (%)” value [6] was 74% and 73% and the “Population Fragmented Nuclei (%)” value [6] was 6%. For the same compound, the “Population Healthy Nuclei (%)” value [6] was 43% and 40%, the “Population Hoechst High Intensity Objects (%)” value [6] was 27% and 19% and the “Population Membrane Permeable-Phenotype (%)” value [6] was 12% and 9%. For the same compound, the “Population Mitochondria Different-Phenotype (%)” value [6] was 61%, the “Population Mitotic Cells (%)” value [6] was 25% and 26% and the “Population Normal (%)” value [6] was 72% and 80%. For the same compound, the “Population Pyknosed Nuclei (%)” value [6] was 50% and 52%, the “Population Tubulin-Different-Phenotype (%)” value [6] was 74% and 70% and the “Total Cell Count” value [6] was 368 and 375.
